For 13 compounds, EC50, IC50 and Efficacy results are on record in ChEMBL document CHEMBL2429801, “3-Ylidenephthalides as a new class of transient receptor potential channel TRPA1 and TRPM8 modulators” (Bioorg Med Chem Lett, 2013).

Some results are limits rather than exact numbers.

Assay [1] has as its target T1, Transient receptor potential cation channel subfamily A member 1 (Rattus norvegicus, UniProt Q6RI86). As to the kind of experiment: Agonist activity at rat recombinant TRPA1 overexpressed in HEK293 cells assessed as induction of intracellular calcium influx by Fluo-4-AM dye-based spectrofluorimetric analysis. Type of assay: cell-based.
The target of assay [2] is T1, Transient receptor potential cation channel subfamily A member 1. Description: Antagonist activity at rat recombinant TRPA1 overexpressed in HEK293 cells assessed as inhibition of allyl isothiocyanate-induced intracellular calcium influx preincubated for 5 mins followed by allyl isothiocyanate challenge by Fluo-4-AM dye-based spectrofluorimetric analysis. Type of assay: cell-based. In outline:
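Test compounds were preincubated for 5 min in the cuvette with Fluo-4-loaded rat TRPA1-HEK293 cells in Tyrode's buffer, followed by 100 µM AITC challenge.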
On the technique in general: A change in cytosolic calcium serves as a functional read-out for many receptors and channels.

Assay [3] addresses Transient receptor potential cation channel subfamily A member 1 (Rattus norvegicus) (UniProt Q6RI86). Description: Agonist activity at rat recombinant TRPA1 overexpressed in HEK293 cells assessed as induction of intracellular calcium influx by Fluo-4-AM dye-based spectrofluorimetric analysis relative to allyl isothiocyanate. The class given is cell-based.
Assay [4] has as its target T2, Transient receptor potential cation channel subfamily M member 8 (Rattus norvegicus, UniProt Q8R455). As to the kind of experiment: Antagonist activity at rat recombinant TRPM8 overexpressed in HEK293 cells assessed as inhibition of icilin-induced intracellular calcium influx preincubated for 5 mins followed by icilin challenge by Fluo-4-AM dye-based spectrofluorimetric analysis. Type of assay: cell-based.

For assay [5], the target named is T2, Transient receptor potential cation channel subfamily M member 8. As to the kind of experiment: Antagonist activity at rat recombinant TRPM8 overexpressed in HEK293 cells assessed as inhibition of menthol-induced intracellular calcium influx preincubated for 5 mins followed by menthol challenge by Fluo-4-AM dye-based spectrofluorimetric analysis. The class given is cell-based.

Assay [6] deals with Transient receptor potential cation channel subfamily M member 8 (Rattus norvegicus) (UniProt Q8R455). Description: Agonist activity at rat recombinant TRPM8 overexpressed in HEK293 cells assessed as induction of intracellular calcium influx by Fluo-4-AM dye-based spectrofluorimetric analysis relative to ionomycin. Set-up: concentration or dose not given beside the values. Type of assay: cell-based.
Chain of Transient receptor potential cation channel subfamily M member 8 (Rattus norvegicus) (Q8R455 whole entry, looked up): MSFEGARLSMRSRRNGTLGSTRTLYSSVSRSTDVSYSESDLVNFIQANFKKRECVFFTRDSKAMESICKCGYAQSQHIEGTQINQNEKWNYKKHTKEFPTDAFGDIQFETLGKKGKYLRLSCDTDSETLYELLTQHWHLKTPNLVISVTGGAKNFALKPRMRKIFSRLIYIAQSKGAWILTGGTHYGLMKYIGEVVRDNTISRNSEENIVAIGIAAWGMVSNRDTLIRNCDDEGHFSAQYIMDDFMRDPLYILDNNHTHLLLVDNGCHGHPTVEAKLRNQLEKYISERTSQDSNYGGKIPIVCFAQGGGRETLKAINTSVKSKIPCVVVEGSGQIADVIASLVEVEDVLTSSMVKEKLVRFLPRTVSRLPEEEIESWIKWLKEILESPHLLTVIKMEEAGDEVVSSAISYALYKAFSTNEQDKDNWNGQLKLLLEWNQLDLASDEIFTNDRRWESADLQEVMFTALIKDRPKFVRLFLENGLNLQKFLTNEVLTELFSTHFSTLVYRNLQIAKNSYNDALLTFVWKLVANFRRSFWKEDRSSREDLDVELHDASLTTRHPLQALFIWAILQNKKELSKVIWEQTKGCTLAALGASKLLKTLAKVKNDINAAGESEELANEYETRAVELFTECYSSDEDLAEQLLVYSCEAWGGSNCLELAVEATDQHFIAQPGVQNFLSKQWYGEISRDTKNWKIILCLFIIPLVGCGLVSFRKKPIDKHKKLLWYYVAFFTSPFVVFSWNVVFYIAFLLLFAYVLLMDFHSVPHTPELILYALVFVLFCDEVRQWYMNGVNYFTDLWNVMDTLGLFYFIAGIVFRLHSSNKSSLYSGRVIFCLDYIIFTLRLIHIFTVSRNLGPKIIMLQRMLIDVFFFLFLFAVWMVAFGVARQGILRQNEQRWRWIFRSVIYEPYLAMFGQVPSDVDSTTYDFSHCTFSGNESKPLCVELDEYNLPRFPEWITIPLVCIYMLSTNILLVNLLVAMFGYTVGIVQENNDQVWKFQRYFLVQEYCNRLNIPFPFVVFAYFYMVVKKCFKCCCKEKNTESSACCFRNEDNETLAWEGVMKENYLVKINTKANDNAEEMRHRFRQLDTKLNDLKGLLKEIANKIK

For assay [7], the target named is T2, Transient receptor potential cation channel subfamily M member 8. As to the kind of experiment: Agonist activity at rat recombinant TRPM8 overexpressed in HEK293 cells assessed as induction of intracellular calcium influx by Fluo-4-AM dye-based spectrofluorimetric analysis. The class given is cell-based.
For assay [8], the target named is T3, Transient receptor potential cation channel subfamily A member 1 (Homo sapiens, UniProt O75762). Description: Antagonist activity at TRPA1 (unknown origin) assessed as inhibition of mustard oil-activated […]. In short, it runs like this:
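Rat TRPA1 stably expressed in HEK293 cells grown in EMEM with 10% FBS. Cells were loaded with Fluo-4-AM (4 µM) for 1 h at room temperature, then suspended in Tyrode's buffer pH 7.4. Compound was added 5 min before 100 µM allyl isothiocyanate. Ca2+ fluorescence (ex 488/em 516 nm) was read at 25 °C, with the agonist-alone response set as 100%.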

Assay [9] addresses T3, Transient receptor potential cation channel subfamily A member 1. As to the kind of experiment: Agonist activity at TRPA1 (unknown origin).

T2 sequence (Q8R455 whole entry): as the sequence (Q8R455 whole entry, looked up) above
Chain of Transient receptor potential cation channel subfamily A member 1 (Rattus norvegicus) (Q6RI86 whole entry): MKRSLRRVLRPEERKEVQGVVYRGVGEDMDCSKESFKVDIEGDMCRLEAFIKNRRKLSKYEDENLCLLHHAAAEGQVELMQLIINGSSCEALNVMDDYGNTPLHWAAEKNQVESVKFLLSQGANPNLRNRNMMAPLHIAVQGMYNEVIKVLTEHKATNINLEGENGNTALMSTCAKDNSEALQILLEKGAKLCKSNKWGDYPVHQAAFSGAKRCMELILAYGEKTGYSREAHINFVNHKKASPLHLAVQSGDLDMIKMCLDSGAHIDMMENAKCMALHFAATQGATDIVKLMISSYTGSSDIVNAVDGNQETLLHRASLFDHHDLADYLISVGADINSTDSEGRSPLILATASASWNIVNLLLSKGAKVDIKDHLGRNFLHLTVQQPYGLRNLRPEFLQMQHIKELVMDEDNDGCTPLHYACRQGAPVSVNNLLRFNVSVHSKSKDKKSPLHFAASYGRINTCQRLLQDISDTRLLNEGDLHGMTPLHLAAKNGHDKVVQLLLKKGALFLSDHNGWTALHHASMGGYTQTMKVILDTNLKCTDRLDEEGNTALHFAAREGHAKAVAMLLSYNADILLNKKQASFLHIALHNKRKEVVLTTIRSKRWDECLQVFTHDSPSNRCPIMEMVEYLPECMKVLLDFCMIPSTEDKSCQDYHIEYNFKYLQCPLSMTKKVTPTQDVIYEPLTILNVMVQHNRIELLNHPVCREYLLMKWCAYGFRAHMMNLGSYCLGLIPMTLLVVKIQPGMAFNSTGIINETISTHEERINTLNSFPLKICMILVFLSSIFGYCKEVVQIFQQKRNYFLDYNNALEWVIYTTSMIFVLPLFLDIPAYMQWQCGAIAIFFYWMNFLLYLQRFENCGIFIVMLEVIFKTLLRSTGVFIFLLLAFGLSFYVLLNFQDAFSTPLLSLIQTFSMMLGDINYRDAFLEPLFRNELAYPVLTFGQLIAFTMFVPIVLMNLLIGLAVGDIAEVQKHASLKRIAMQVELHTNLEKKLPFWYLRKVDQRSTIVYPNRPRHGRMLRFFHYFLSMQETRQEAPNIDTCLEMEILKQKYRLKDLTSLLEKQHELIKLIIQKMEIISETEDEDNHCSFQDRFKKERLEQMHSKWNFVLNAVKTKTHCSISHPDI
T1 sequence (Q6RI86 whole entry): as above
T3 sequence (O75762 whole entry): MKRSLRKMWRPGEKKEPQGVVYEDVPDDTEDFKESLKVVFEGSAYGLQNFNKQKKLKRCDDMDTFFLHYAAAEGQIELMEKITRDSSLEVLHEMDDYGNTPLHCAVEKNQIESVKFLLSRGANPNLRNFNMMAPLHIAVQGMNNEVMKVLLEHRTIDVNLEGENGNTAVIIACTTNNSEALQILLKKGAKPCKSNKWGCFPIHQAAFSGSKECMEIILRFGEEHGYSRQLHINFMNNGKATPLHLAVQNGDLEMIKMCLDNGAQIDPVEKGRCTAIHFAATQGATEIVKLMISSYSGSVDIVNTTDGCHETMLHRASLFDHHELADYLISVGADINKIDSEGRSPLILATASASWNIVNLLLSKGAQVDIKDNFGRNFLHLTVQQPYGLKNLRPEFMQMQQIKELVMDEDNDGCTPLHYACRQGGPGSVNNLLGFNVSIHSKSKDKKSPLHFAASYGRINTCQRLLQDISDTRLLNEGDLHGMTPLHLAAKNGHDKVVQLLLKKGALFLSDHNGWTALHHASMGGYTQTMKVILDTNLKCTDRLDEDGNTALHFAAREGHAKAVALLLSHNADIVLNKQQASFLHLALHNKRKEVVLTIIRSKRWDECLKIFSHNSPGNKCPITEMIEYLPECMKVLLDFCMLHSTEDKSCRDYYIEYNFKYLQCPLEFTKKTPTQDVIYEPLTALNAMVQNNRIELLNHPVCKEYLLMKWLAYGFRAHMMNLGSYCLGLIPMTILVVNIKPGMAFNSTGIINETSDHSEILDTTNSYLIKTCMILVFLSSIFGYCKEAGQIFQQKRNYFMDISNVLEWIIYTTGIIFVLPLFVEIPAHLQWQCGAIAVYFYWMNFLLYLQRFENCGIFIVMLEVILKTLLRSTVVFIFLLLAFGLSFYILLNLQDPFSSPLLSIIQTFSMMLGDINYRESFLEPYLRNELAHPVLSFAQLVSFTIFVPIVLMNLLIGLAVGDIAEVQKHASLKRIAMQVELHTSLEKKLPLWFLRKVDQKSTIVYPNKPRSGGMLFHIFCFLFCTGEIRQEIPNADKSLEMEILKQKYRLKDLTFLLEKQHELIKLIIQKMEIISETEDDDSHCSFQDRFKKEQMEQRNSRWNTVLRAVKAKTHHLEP

As to `C=C1OC(=O)c2c(C)cc(C)cc21`, the EC50 (usually the concentration that produces a half-maximal response) in assay [1] was found to be 17.2 µM. The figures for the half-inhibitory concentration (IC50) in [2], in [4] and in assay [5] were 34 µM, 90.1 µM and 128 µM, respectively. Besides, the Efficacy in assay [3] is 85.1%; in assay [6], below 10%.

`C=C1OC(=O)c2cc(F)ccc21`: the EC50 in assay [1] is 32.2 µM. For the same compound, the figures for the IC50 in [2], in assay [4] and in [5] were above 100 µM, above 200 µM and above 200 µM, respectively. Also, the Efficacy is 10.2% in assay [3] and below 10% in assay [6].

Regarding `O=C1O/C(=C\c2ccccc2)c2ccccc21`, the EC50 in [1] was 3 µM. In addition, the IC50 (as a rule, the point on the concentration scale where inhibition reaches its midpoint) in assay [2] was 2.9 µM; in assay [4], 8.3 µM; in assay [5], 10.2 µM. Besides, the results for the Efficacy in [3] and in assay [6] were 93.6% and below 10%, respectively.

`O=C1O/C(=C\c2ccc(Cl)cc2)c2ccccc21`: the EC50 in [1] is 2 µM. The values for the IC50 in [2], in [4] and in assay [5] were 1.5 µM, 14.9 µM and 48.1 µM, respectively. The figures for the Efficacy in assay [3] and in assay [6] were 112% and below 10%, respectively.

Regarding `C/C=C1\OC(=O)c2ccc(OC)cc21`, in assay [1], the EC50 worked out at 21.7 µM. For the same compound, the figures for the IC50 in [2], in assay [4] and in assay [5] were above 100 µM, 161 µM and above 200 µM, respectively. For the same compound, the Efficacy in assay [3] was 24.6%; in assay [6], below 10%.

With `CCC/C=C1\OC(=O)c2ccccc21`, the Efficacy in assay [3] and in assay [6] was below 10% in each case.

On to `Cc1cc(C)c2c(c1)/C(=C/c1ccccc1)OC2=O`, for which, in assay [1], the EC50 came out at 1.1 µM. The IC50 worked out at 0.8 µM in assay [2], 1 µM in assay [4] and 1.9 µM in assay [5]. The Efficacy in [3] was 117%; in assay [6] it was below 10%.

As to `CC/C=C1\OC(=O)c2c(C)cc(C)cc21`, the EC50 in assay [1] stood at 15.8 µM. The half-maximal inhibitory concentration (IC50) was 36.3 µM in [2], 7.7 µM in assay [4] and 12.1 µM in assay [5]. The Efficacy is 43.7% in assay [3] and below 10% in assay [6].

Turning to `COc1ccc(/C=C2\OC(=O)c3ccccc32)cc1`, the figures for the EC50 in assay [1] and in assay [7] were 1.3 µM and 1.8 µM, respectively. The values for the IC50 in [2], in assay [4] and in assay [5] were 2.2 µM, 3.4 µM and 11.3 µM, respectively. For the same compound, the Efficacy in assay [3] came out at 65.1%; in assay [6], 12.9%.

Consider `CCC/C=C1\OC(=O)c2ccccc21` (mixture of isomers) [Z-butylidenephthalide], for which the IC50 in [8] was found to be 23 µM.

`Cc1ccc(/C=C2\OC(=O)c3ccccc32)cc1`: the EC50 in assay [1] came to 4.3 µM. For the same compound, the IC50 in assay [2] came out at 2.4 µM; in assay [4], 7.2 µM; in assay [5], 25.1 µM. Moreover, the Efficacy in assay [3] was 126%; in assay [6], below 10%.

In assay [9], `CCC/C=C1\OC(=O)C2=C1CCC=C2` [LIGUSTILIDE] displayed an EC50 of 44 µM.

In the case of `CCC/C=C1\OC(=O)c2ccccc21` [Z-butylidenephthalide], the IC50 in [2] stood at 44.5 µM; in assay [4], 141 µM; in assay [5], 153 µM.
